Measured values as given in ChEMBL document CHEMBL1126881, “3-Nitro-3,4-dihydro-2(1H)-quinolones. Excitatory amino acid antagonists acting at glycine-site NMDA and (RS)-alpha-amino-3-hydroxy-5-methyl-4-isoxazolepropionic acid receptors” (J Med Chem, 1993).

Tests used:
[1] = molecular target: Glutamate receptor ionotropic, NMDA 1 (Rattus norvegicus, UniProt P35439); experiment: Binding affinity towards NMDA receptor to displace [3H]L-689,560 from rat cortical membranes
Rattus norvegicus [2] = organism: Rattus norvegicus; experiment: In vitro evaluation to antagonize AMPA responses in rat cortical slice preparation; type: functional
Summary of the method: (§1)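 Rat cortical slice preparation. Apparent Kb was calculated from the rightward shift of the agonist (NMDA or AMPA) concentration-response curve produced by the antagonist. Values are means of three determinations.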

Rattus norvegicus [3] = organism: Rattus norvegicus; experiment: In vitro evaluation to antagonize NMDA responses in rat cortical slice preparation; type: functional; summary of the method: as §1
Mus musculus [4] = experiment: In vivo evaluation to protect DBA/2 mice against audiogenic seizure ip 30 min prior to noise stimulation; type: functional
Summary of the method: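 DBA/2 mice dosed intraperitoneally 30 min before noise stimulation and scored for protection against audiogenic seizure. Results are reported as ED50 (mg/kg) or as number protected/number tested at a single dose (50, 75 or 100 mg/kg, groups of 8).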

Mus musculus [5] = experiment: In vivo evaluation to protect DBA/2 mice against audiogenic seizure at 75 mg/kg ip 30 min prior to noise stimulation; 2 out of 8 mouse effected; type: functional; details: route intraperitoneal
[6] = pKa value was determined; Value ranges from 5-6; type: physicochemical
[7] = pKa value was determined; type: physicochemical
Mus musculus [8] = experiment: In vivo evaluation to protect DBA/2 mice against audiogenic seizure at 100 mg/kg ip 30 min prior to noise stimulation; 0 out of 8 mouse effected; type: functional; details: route intraperitoneal
Mus musculus [9] = experiment: In vivo evaluation to protect DBA/2 mice against audiogenic seizure at 50 mg/kg ip 30 min prior to noise stimulation; 0 out of 8 mouse effected; type: functional; details: route intraperitoneal

| IC50 [1] [µM] | pKa [7] | SMILES | Kb (Rattus norvegicus [3]) | other results |
| --- | --- | --- | --- | --- |
| 0.414 | – | O=C1Nc2cc(Cl)ccc2CC1[N+](=O)[O-] (stereo not given) | 6.7 µM | Kb (Rattus norvegicus [2]): 9.2 µM; ED50 (Mus musculus [4]): 13.2 mg/kg |
| > 100 | – | COC(=O)Cc1c(C(=O)OC)c(O)nc2cc(Cl)ccc12 | – | – |
| 2.23 | – | CCOC(=O)CC1c2ccc(Cl)cc2NC(=O)C1[N+](=O)[O-] (stereo not given) | 8.1 µM | – |
| 1.32 | – | COC(=O)CC1c2ccc(Cl)cc2NC(=O)C1[N+](=O)[O-] (stereo not given) | 7 µM | Protected (Mus musculus [5]): 2; Kb (Rattus norvegicus [2]): 139 µM; pKa [6]: ~5 |
| > 100 | 10.8 | COC(=O)CC1c2ccc(Cl)cc2NC(=O)C1S(=O)(=O)c1ccccc1 (stereo not given) | – | – |
| 2.53 | – | O=C(CC1c2ccc(Cl)cc2NC(=O)C1[N+](=O)[O-])NCc1ccccc1 (stereo not given) | – | Protected (Mus musculus [8]): 0 |
| – | – | CN(C)C(=O)CC1c2ccc(Cl)cc2NC(=O)C1[N+](=O)[O-] (stereo not given) | 22.2 µM | Protected (Mus musculus [8]): 0 |
| 12.4 | – | CNC(=O)CC1c2ccc(Cl)cc2NC(=O)C1[N+](=O)[O-] (stereo not given) | >30 | – |
| 1.84 | – | CN(C(=O)CC1c2ccc(Cl)cc2NC(=O)C1[N+](=O)[O-])c1ccccc1 (stereo not given) | > 10 µM | Protected (Mus musculus [9]): 0 |
| 28.6 | – | COC(=O)CC1c2ccccc2NC(=O)C1[N+](=O)[O-] (stereo not given) | – | – |
| > 100 | 9.9 | COC(=O)CC1c2ccc(Cl)cc2NC(=O)C1S(=O)(=O)c1ccc([N+](=O)[O-])cc1 (stereo not given) | – | – |
| > 100 | > 11 | COC(=O)CC1c2ccc(Cl)cc2NC(=O)C1C(=O)OC (stereo not given) | – | – |
| > 100 | ~9 | COC(=O)CC1c2ccc(Cl)cc2NC(=O)C1C(=O)c1ccccc1 (stereo not given) | – | – |
| 5.59 | – | Cc1noc(CC2c3ccc(Cl)cc3NC(=O)C2[N+](=O)[O-])n1 (stereo not given) | 25.9 µM | Protected (Mus musculus [8]): 0 |
| 12 | 10.2 | COC(=O)CC1c2ccc(Cl)cc2NC(=O)C1C#N (stereo not given) | – | – |
| > 100 | – | COC(=O)CC1CC(=O)Nc2cc(Cl)ccc21 (stereo not given) | – | – |
| > 100 | > 11 | COC(=O)CC1c2ccc(Cl)cc2NC(=O)C1S(C)(=O)=O (stereo not given) | – | – |
| 7.43 | – | O=C(CC1c2ccc(Cl)cc2NC(=O)C1[N+](=O)[O-])Nc1ccccc1 (stereo not given) | > 10 µM | – |
